From ChEMBL document CHEMBL3044558, “Structure-activity relationship development of dihaloaryl triazole compounds as insecticides and acaricides. 1. Phenyl thiophen-2-yl triazoles” (2007)
≈ marks a conversion by molar mass, not a printed value. Calls of active or inactive are those of the source. The calls are words filed in the database; no cut-off is given here.

Columns and labels:
Heliothis virescens [1] = experiment: Insecticidal activity against Heliothis virescens (tobacco budworm) second-instar larvae infested on compound pre-treated cotton cotyledon disk assessed as insect mortality measured 5 days post compound treatment under green house conditions; assay type: functional; settings: for LC50: Heliothis virescens
Outline: (§1)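 Leaf disks treated, air-dried and placed singly in cups. Cotton cotyledon disks each get one second-instar tobacco budworm larva; cabbage leaf disks each get one second-instar cabbage looper larva. Cups are capped and held in a growth chamber at 25 °C, 50-55% RH, 14 h light/10 h dark for 5 days.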

Tetranychus urticae [2] = experiment: Insecticidal activity against female Tetranychus urticae (two-spotted spider mite) infested cotton leaf disks followed by 2.5 ppm compound spraying after oviposit assessed as insect mortality measured after 6 days post compound application under green house conditions; assay type: functional; settings: foliar, 144 h
Aphis gossypii [3] = experiment: Insecticidal activity against Aphis gossypii (cotton aphid) infested one week old Crookneck squash plants assessed as insect mortality at 5 ppm measured after 3 days post compound application under green house conditions; assay type: functional; settings: 72 h
Aphis gossypii [4] = experiment: Insecticidal activity against Aphis gossypii (cotton aphid) infested one week old Crookneck squash plants assessed as insect mortality at 50 ppm measured after 3 days post compound application under green house conditions; assay type: functional; settings: 72 h
Trichoplusia ni [5] = experiment: Insecticidal activity against Trichoplusia ni (cabbage looper) second-instar larvae infested on compound pre-treated cabbage leaf disk assessed as insect mortality measured 5 days post compound treatment under green house conditions; assay type: functional; settings: for LC50: Trichoplusia ni, foliar; outline: as §1
Heliothis virescens [6] = experiment: Insecticidal activity against Heliothis virescens (tobacco budworm) second-instar larvae infested on 400 ppm compound pre-treated cotton cotyledon disk assessed as insect mortality measured 5 days post compound treatment under green house conditions; assay type: functional
Spodoptera exigua [7] = experiment: Insecticidal activity against Spodoptera exigua second-instar larvae feeded on 400 ppm compound treated lepidopteran diet assessed as insect mortality measured 5 days post compound treatment under green house conditions; assay type: functional; settings: at 400 ppm
Bemisia tabaci [8] = system: Bemisia tabaci
Spodoptera exigua [9] = experiment: Insecticidal activity against Spodoptera exigua second-instar larvae feeded on compound treated lepidopteran diet assessed as insect mortality measured 5 days post compound treatment under green house conditions; assay type: functional; settings: for LC50: Spodoptera exigua, 120 h
Myzus persicae = experiment: Insecticidal activity against Myzus persicae (green peach aphid) assessed as insect mortality at 50 ppm; assay type: functional
Trichoplusia ni [10] = experiment: Insecticidal activity against Trichoplusia ni (cabbage looper) second-instar larvae infested on 400 ppm compound pre-treated cabbage leaf disk assessed as insect mortality measured 5 days post compound treatment under green house conditions; assay type: functional; settings: at 400 ppm
Bemisia tabaci [11] = experiment: Insecticidal activity against Bemisia tabaci (sweet potato whitefly) second-instar larvae infested five weeks old cotton plants followed by compound 250 ppm compound spraying after insect oviposit assessed as insect mortality measured 13 days post compound treatment under green house conditions; assay type: functional
Aphis gossypii [12] = experiment: Insecticidal activity against Aphis gossypii (cotton aphid) infested one week old Crookneck squash plants assessed as insect mortality measured after 3 days post compound application under green house conditions; assay type: functional; settings: for LC50: Aphis gossypii, 72 h
Trichoplusia ni [13] = system: Trichoplusia ni
Tetranychus urticae [14] = system: Tetranychus urticae
Aphis gossypii [15] = system: Aphis gossypii
Spodoptera exigua [16] = system: Spodoptera exigua
Tetranychus urticae [17] = experiment: Insecticidal activity against female Tetranychus urticae (two-spotted spider mite) infested cotton leaf disks followed compound spraying after oviposit assessed as insect mortality measured after 6 days post compound application under green house conditions; assay type: functional; settings: for LC50: Tetranychus urticae, foliar, 144 h
Heliothis virescens [18] = system: Heliothis virescens

Row | SMILES | LC50 (Heliothis virescens [1]) | mortality at 2.5 ppm (Tetranychus urticae [2]) | mortality at 50 ppm (Aphis gossypii [4]) | LC50 (Trichoplusia ni [5]) | mortality (Heliothis virescens [6]) | mortality (Spodoptera exigua [7]) | mortality (Bemisia tabaci [8]) | LC50 (Spodoptera exigua [9]) | LC50 (Myzus persicae) | mortality (Trichoplusia ni [10]) | mortality (Bemisia tabaci [11]) | mortality (Trichoplusia ni [13]) | mortality (Tetranychus urticae [14]) | mortality (Aphis gossypii [15]) | mortality (Spodoptera exigua [16]) | other results
1 | Cc1cc(-c2ccc(OC(F)(F)C(F)Br)cc2)sc1-c1nc(-c2c(F)cccc2Cl)nn1C (configuration not stated) | 3.93 µg/mL (≈ 7.01 µM) | 90% | 90% | < 1.6 µg/mL | 90% | 70% | inactive | 2.17 µg/mL (≈ 3.87 µM) | 62 µg/mL (≈ 111 µM) | <50% |  |  |  |  |  | mortality at 5 ppm (Aphis gossypii [3]): 89%
2 | CC1(C)C(C=C(Cl)Cl)C1C(=O)OC(C#N)c1cccc(Oc2ccccc2)c1 (stereo not drawn) [ALPHA-CYPERMETHRIN] | 1.3 µg/mL (≈ 3.12 µM) |  |  | 0.6 µg/mL (≈ 1.44 µM) |  |  |  | 1.6 µg/mL (≈ 3.84 µM) |  |  |  |  |  |  |  | 
3 | Cc1c(-c2ccc(OC(F)(F)C(F)Cl)cc2)csc1-c1nc(-c2c(F)cccc2Cl)nn1C (configuration not stated) | 4.38 µg/mL (≈ 8.48 µM) | 90% | 80% | < 1.56 µg/mL | 90% | 80% |  | 1.56 µg/mL (≈ 3.02 µM) | < 5 µg/mL | 70% | 90% |  |  |  |  | LC50 (Aphis gossypii [12]): < 5 µg/mL
4 | Cc1sc(-c2nc(-c3c(F)cccc3Cl)nn2C)c(C)c1-c1ccc(O)cc1 |  |  |  |  | <50% |  |  |  |  |  | <50% | inactive | inactive | inactive | inactive | 
5 | Cn1nc(-c2c(F)cccc2Cl)nc1-c1sc(-c2ccc(OC(F)(F)F)cc2)cc1Cl | 62 µg/mL (≈ 127 µM) | 90% | 90% | 4.02 µg/mL (≈ 8.23 µM) | 90% | 70% | inactive | < 1.6 µg/mL | 65 µg/mL (≈ 133 µM) | 90% |  |  |  |  |  | mortality at 5 ppm (Aphis gossypii [3]): 80%; LC90 (Trichoplusia ni [5]): 69.2 ppm
6 | Cc1cc(-c2ccc(OC(F)(F)C(F)Cl)cc2)sc1-c1nc(-c2c(F)cccc2Cl)nn1C (configuration not stated) | < 1.6 µg/mL | 90% | 90% | < 1.6 µg/mL | 90% | 60% |  | < 1.79 µg/mL | < 3.1 µg/mL | 90% | <50% |  |  |  |  | LC90 (Tetranychus urticae [17]): 2.07 ppm; LC50 (Tetranychus urticae [17]): < 0.1 µg/mL; LC50 (Aphis gossypii [12]): < 0.5 µg/mL
7 | Cn1nc(-c2c(F)cccc2Cl)nc1-c1ccc(-c2ccc(OC(F)(F)F)cc2)s1 | 122 µg/mL (≈ 269 µM) | 90% | 90% | 20.6 µg/mL (≈ 45.4 µM) | 90% | 70% |  | 49.9 µg/mL (≈ 110 µM) | 9.6 µg/mL (≈ 21.2 µM) |  | <50% | inactive |  |  |  | mortality at 5 ppm (Aphis gossypii [3]): 47%; LC90 (Trichoplusia ni [5]): 27.7 ppm; LC90 (Spodoptera exigua [9]): 59.9 ppm
8 | Cn1nc(-c2c(F)cccc2Cl)nc1-c1cc(Br)c(-c2ccc(C(F)(F)F)cc2)s1 |  |  |  |  |  |  | inactive |  |  |  |  | inactive | inactive | inactive | inactive | mortality (Heliothis virescens [18]): inactive
9 | Cc1cc(C2CCC(O)CC2)sc1-c1nc(-c2c(F)cccc2Cl)nn1C (configuration not stated) |  |  |  |  | <50% |  |  |  |  |  | 50% | inactive | inactive | inactive | inactive | 
10 | Cn1nc(-c2c(F)cccc2Cl)nc1-c1ccc(-c2ccc(C(F)(F)F)cc2)s1 |  | 80% |  |  |  |  | inactive |  |  |  |  | inactive |  | inactive | inactive | mortality (Heliothis virescens [18]): inactive
11 | Cn1nc(-c2c(F)cccc2F)nc1-c1ccc(-c2ccc(C(C)(F)F)cc2Cl)s1 |  |  |  |  |  |  | inactive |  |  |  |  | inactive | inactive | inactive | inactive | mortality (Heliothis virescens [18]): inactive
12 | Cn1nc(-c2c(F)cccc2F)nc1-c1ccc(-c2ccc(F)c(F)c2)s1 |  |  |  |  |  |  | inactive |  |  |  |  | inactive | inactive | inactive | inactive | mortality (Heliothis virescens [18]): inactive
13 | Cc1cc(-c2ccc(OC(F)(F)F)cc2)sc1-c1nc(-c2c(F)cccc2Cl)nn1C | 225 µg/mL (≈ 481 µM) | 90% | 60% | < 1.6 µg/mL | 80% | 90% | inactive | < 1.6 µg/mL | 13.7 µg/mL (≈ 29.3 µM) | 90% |  |  |  |  |  | LC90 (Tetranychus urticae [17]): 0.151 ppm; LC50 (Tetranychus urticae [17]): < 0.04 µg/mL; LC90 (Aphis gossypii [12]): 12.8 ppm; LC50 (Aphis gossypii [12]): 0.5 µg/mL (≈ 1.07 µM)
14 | Cn1nc(-c2c(F)cccc2Cl)nc1-c1sc(-c2ccc(OC(F)(F)C(F)Br)cc2)cc1Cl (configuration not stated) | 53.7 µg/mL (≈ 92.4 µM) | 90% | 90% | < 1.6 µg/mL | 90% | 50% | inactive | < 1.6 µg/mL | 70 µg/mL (≈ 120 µM) | 70% |  |  |  |  |  | mortality at 5 ppm (Aphis gossypii [3]): 54%
15 | Cc1c(Br)csc1-c1nc(-c2c(F)cccc2Cl)nn1C |  |  |  |  |  |  |  |  | 0.8 µg/mL (≈ 2.07 µM) |  |  |  |  |  |  | LC50 (Tetranychus urticae [17]): 0.29 µg/mL (≈ 0.75 µM); LC50 (Aphis gossypii [12]): 0.7 µg/mL (≈ 1.81 µM)
16 | Cc1c(-c2ccc(OC(F)(F)F)cc2)csc1-c1nc(-c2c(F)cccc2Cl)nn1C | > 400 µg/mL | 90% | 90% | 15.8 µg/mL (≈ 33.8 µM) | 90% | 90% |  | 21.9 µg/mL (≈ 46.8 µM) | 23.3 µg/mL (≈ 49.8 µM) | 90% | 90% |  |  |  |  | LC90 (Aphis gossypii [12]): 22.2 ppm; LC50 (Aphis gossypii [12]): 0.07 µg/mL (≈ 0.15 µM)
17 | Cc1cc(-c2ccc(Cl)c(F)c2)sc1-c1nc(-c2c(F)cccc2Cl)nn1C | 19.4 µg/mL (≈ 44.5 µM) | 90% | 80% | 30.2 µg/mL (≈ 69.2 µM) | 90% | 90% | inactive | 65 µg/mL (≈ 149 µM) | 89 µg/mL (≈ 204 µM) | 90% |  |  |  |  |  | LC90 (Trichoplusia ni [5]): 40.3 ppm; LC90 (Spodoptera exigua [9]): 323 ppm; LC90 (Aphis gossypii [12]): 933 ppm; LC50 (Aphis gossypii [12]): 0.923 µg/mL (≈ 2.12 µM)
18 | O=[N+]([O-])/N=C1\NCCN1Cc1ccc(Cl)nc1 [IMIDACLOPRID] |  |  |  |  |  |  |  |  | 1.7 µg/mL (≈ 6.65 µM) |  |  |  |  |  |  | LC50 (Aphis gossypii [12]): 0.05 µg/mL (≈ 0.196 µM)
19 | Cc1cc(-c2cccc(OC(F)(F)C(F)Cl)c2)sc1-c1nc(-c2c(F)cccc2Cl)nn1C (configuration not stated) | 4.38 µg/mL (≈ 8.48 µM) | 90% | 90% | < 1.6 µg/mL | 90% | 60% | inactive | 23.1 µg/mL (≈ 44.7 µM) | 75 µg/mL (≈ 145 µM) |  |  | inactive |  |  |  | LC90 (Heliothis virescens [1]): 151 ppm; mortality at 5 ppm (Aphis gossypii [3]): 91%
20 | Cn1nc(-c2c(F)cccc2Cl)nc1-c1ccc(-c2cccc(C(F)(F)F)c2)s1 |  |  |  |  |  |  | inactive |  |  |  |  | inactive | inactive | inactive | inactive | mortality (Heliothis virescens [18]): inactive
21 | Cn1nc(-c2c(F)cccc2Cl)nc1-c1sc(-c2ccc(OC(F)(F)C(F)Cl)cc2)cc1Cl (configuration not stated) | < 1.6 µg/mL | 90% | 90% | < 1.6 µg/mL | 90% | 60% | inactive | < 1.6 µg/mL | 78 µg/mL (≈ 145 µM) |  |  | inactive |  |  |  | mortality at 5 ppm (Aphis gossypii [3]): 72%
22 | Cn1nc(-c2c(F)cccc2Cl)nc1-c1sc(-c2ccc(O)cc2)cc1Cl |  |  | < 50% |  | 60% |  | inactive |  |  |  |  | inactive | inactive |  | inactive | 
23 | Cc1ccc(-c2ccc(-c3nc(-c4c(F)cccc4Cl)nn3C)s2)cc1 |  |  |  |  |  |  |  |  |  |  | <50% | inactive | inactive | inactive | inactive | mortality (Heliothis virescens [18]): inactive
24 | Cc1cc(C2=CCC(O)CC2)sc1-c1nc(-c2c(F)cccc2Cl)nn1C (configuration not stated) |  |  | < 50% |  | <50% |  |  |  |  |  | <50% | inactive | inactive |  | inactive | 
